In ChEMBL document CHEMBL4261484, “Design, synthesis and anticonvulsant-analgesic activity of new N-[(phenoxy)alkyl]- and N-[(phenoxy)ethoxyethyl]aminoalkanols” (Medchemcomm, 2017):
Activity calls are given as the source filed them.

How the values were obtained:
Mus musculus [1] = experiment: Neurotoxicity in mouse assessed as motor impairment by measuring loss of coordination at 69 mg/kg, ip measured for 60 secs by chimney test relative to control; format: toxicity, organism-based; conditions: in vivo, 1 min
Procedure, shortened: (§1)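 Mice dosed ip; trained, selected animals placed in a horizontal tube 25 cm long and 2.5 cm in diameter, then tube reversed so mice must climb out backward. Read-outs: escape time (s) ± SEM and % animals losing coordination versus control. Unpaired t test.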

Mus musculus [2] = experiment: Toxicity in mouse at 100 mg/kg, ip measured during maximal electroshock seizure test; format: organism-based; conditions: in vivo
Mus musculus [3] = experiment: Toxicity in mouse assessed as effect on spontaneous activity at 69 mg/kg, ip measured for 30 mins by photoresistor actometer relative to control; format: organism-based; conditions: in vivo, 0.5 h
Procedure, shortened: (§2)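 Mice dosed ip; locomotor activity by photoresistor actometers counting light-beam interruptions. Each mouse was habituated 30 min in a cage, then crossings were counted over a 30 min session. Data are mean ± SEM and % change vs control; unpaired t test.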

Mus musculus [4] = experiment: Anticonvulsant activity in mouse assessed as protection against maximal electroshock-induced seizures at 100 mg/kg, ip; format: functional, organism-based
Procedure, shortened: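 Mice dosed ip; maximal seizures induced by auricular electroshock (25 mA, 500 V, 50 Hz, 0.2 s). Endpoint: hind-limb tonic extension; animals without it scored protected. Read-out is number protected over number tested.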

[5] = Neurotoxicity in ip dosed mouse assessed as motor impairment measured for one min by rotarod test; format: toxicity, organism-based; conditions: in vivo
Procedure, shortened: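 Mice trained on an accelerating rotarod, then tested at least 24 h later after ip pretreatment, on a rod turning at 10 rpm. Neurotoxicity was scored as failure to stay on the rod for one minute. Read-out is mice impaired over mice tested.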

[6] = Protection index, ratio of TD50 for neurotoxicity in ip dosed mouse by rotarod test to ED50 for anticonvulsant activity in mouse by maximal electroshock seizure test; format: toxicity, organism-based; conditions: in vivo, read-out: Ratio TD50/ED50
Mus musculus [7] = experiment: Anticonvulsant activity in ip dosed mouse assessed as protection against maximal electroshock-induced seizures; format: functional
Procedure, shortened: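 Mice were dosed ip. Maximal seizures were induced by auricular electrodes (25 mA, 500 V, 50 Hz, 0.2 s). Absence of hind-limb tonic extension counted as protection. […] Motor impairment was scored on a 10 rpm rotarod, giving TD50 the same way.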

Mus musculus [8] = experiment: Anticonvulsant activity in mouse assessed as current strength required to induce tonic hind-limb extension in 50% of the animals at 30 mg/kg, ip by maximal electroshock seizure threshold test (reference value: 6.05 to 8.13 mA); format: functional
HepG2 [9] = experiment: Cytotoxicity against human HepG2 cells assessed as effect on cell viability at 10 to 250 uM after 24 hrs by neutral red assay; format: cell-based; conditions: hepg2, 24 h
Procedure, shortened: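 HepG2 cells seeded at 5 × 10^4 per well, then after 24 h given medium with 10–250 μM for 24 h. Viability by neutral red staining, OD 570 nm. Results are % of control ± SEM, three independent experiments.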

Mus musculus [10] = experiment: Anticonvulsant activity in mouse assessed as increase in electroconvulsive threshold at 30 mg/kg, ip by maximal electroshock seizure threshold test relative to control; format: functional
Mus musculus [11] = experiment: Toxicity in mouse at 80 mg/kg, ip measured during maximal electroshock seizure test; format: organism-based; conditions: in vivo
SH-SY5Y [12] = experiment: Potentiation of H2O2-induced cytotoxicity against human SH-SY5Y cells at 10^-5 M after 72 hrs by LDH release assay; format: cell-based; conditions: 10 µM
Procedure, shortened: (§3)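 SH-SY5Y cells in 1% FBS given 10^-8 to 10^-5 M for 72 h, with H2O2 (0.5 mM) added for the last 24 h. LDH released into medium measured at 490 nm and normalized to vehicle cells without H2O2. Dunnett's test after one-way ANOVA.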

Mus musculus [13] = experiment: Anticonvulsant activity in mouse assessed as protection against subcutaneous pentylenetetrazole-induced seizures at 100 mg/kg, ip measured for 30 mins post pentylenetetrazole challenge at 0.5 hrs after compound dosing relative to control; format: functional
HepG2 [14] = experiment: Cytotoxicity against human HepG2 cells assessed as effect on cell viability at 10 to 250 uM after 24 hrs by MTT assay; format: cell-based; conditions: hepg2, 24 h
Procedure, shortened: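 HepG2 cells grown in MEM with 10% FBS (37 °C, 5% CO2) and seeded at 1 × 10^4. After overnight culture, exposed to 10–250 μM for 24 h. MTT for 3 h, formazan dissolved, OD 570 nm. Viability is % of control ± SEM from three independent experiments.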

Mus musculus [15] = experiment: Analgesic activity in mouse assessed as decrease in time of paw licking during phase 1 at 69 mg/kg, ip measured for 5 mins by formalin test relative to control; format: functional; parameters: scale not given: the % may be the effect or the level left
Procedure, shortened: (§4)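 Formalin test in mice: 20 μL of 5% formalin injected intraplantarly into the right hind paw. Each mouse was observed alone in a glass beaker for 30 min. Time (s) spent licking or biting the injected paw was recorded at 0–5 min (acute phase) and 15–30 min (inflammatory phase).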

SH-SY5Y [16] = experiment: Potentiation of H2O2-induced cytotoxicity against human SH-SY5Y cells at 10^-8 to 10^-6 M after 72 hrs by LDH release assay; format: cell-based; procedure, shortened: as §3
SH-SY5Y [17] = experiment: Cytotoxicity against human SH-SY5Y cells 10^-8 to 10^-4 M after 24 hrs by MTT assay; format: cell-based
SH-SY5Y [18] = experiment: Cytotoxicity against human SH-SY5Y cells 10^-8 to 10^-4 M after 72 hrs by LDH release assay; format: cell-based
Procedure, shortened: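 SH-SY5Y cells grown in DMEM with 10% FBS, then seeded at 15000 per well in 1% FBS a day ahead. Treated with 10^-8 to 10^-4 M (water-dissolved) for 72 h, with vehicle controls and triton as positive control. LDH in medium read at 490 nm, expressed as % of vehicle-treated cells. Dunnett's test after one-way ANOVA.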

Mus musculus [19] = experiment: Anticonvulsant activity in mouse assessed as protection against subcutaneous pentylenetetrazole-induced seizures by measuring latency time of tonic seizures at 100 mg/kg, ip measured for 30 mins post pentylenetetrazole challenge at 0.5 hrs after compound dosing (reference value: 562.8 to 614.9 secs); format: functional
[20] = Cytotoxicity against mouse CRL-2541 cells assessed as effect on cell viability at 10 to 250 uM after 24 hrs by MTT assay; format: cell-based
Mus musculus [21] = experiment: Analgesic activity in mouse assessed as decrease in time of paw licking during phase 2 at 69 mg/kg, ip measured for 15 to 30 mins by formalin test relative to control; format: functional; parameters: scale not given: the % may be the effect or the level left; procedure, shortened: as §4
SH-SY5Y [22] = experiment: Potentiation of H2O2-induced cytotoxicity against human SH-SY5Y cells at 10^-6 to 10^-5 M after 24 hrs by MTT assay; format: cell-based
Mus musculus [23] = experiment: Neurotoxicity in mouse assessed as motor impairment by measuring time of escaping from chimney at 69 mg/kg, ip measured for 60 secs (reference value: 8.87 +/- 1.79 secs); format: toxicity, organism-based; conditions: in vivo, 1 min; procedure, shortened: as §1
Mus musculus [24] = experiment: Toxicity in mouse at 60 mg/kg, ip measured during maximal electroshock seizure test; format: organism-based; conditions: in vivo
HepG2 [25] = experiment: Cytotoxicity against human HepG2 cells assessed as effect on cell viability at 10 to 200 uM after 24 hrs by MTT assay; format: cell-based; conditions: hepg2, 24 h
Procedure, shortened: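 HepG2 cells grown in MEM with 10% FBS (37 °C, 5% CO2) and seeded at 1 × 10^4. After overnight culture, doxorubicin 10–200 μM for 24 h. MTT added for 3 h, crystals dissolved, OD 570 nm. Viability is % of control ± SEM, three independent experiments.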

Mus musculus [26] = experiment: Analgesic activity in mouse assessed as decrease in time of paw licking during phase 2 at 33 mg/kg, ip measured for 15 to 30 mins by formalin test relative to control; format: functional; parameters: scale not given: the % may be the effect or the level left; procedure, shortened: as §4
Mus musculus [27] = experiment: Anticonvulsant activity in mouse assessed as protection against subcutaneous pentylenetetrazole-induced seizures at 80 mg/kg, ip measured for 30 mins post pentylenetetrazole challenge at 0.5 hrs after compound dosing relative to control; format: functional
Mus musculus [28] = experiment: Anticonvulsant activity in mouse assessed as increase in electroconvulsive threshold at 20 mg/kg, ip by maximal electroshock seizure threshold test relative to control; format: functional
Mus musculus [29] = experiment: Toxicity in mouse assessed as effect on spontaneous activity at 33 mg/kg, ip measured for 30 mins by photoresistor actometer relative to control; format: organism-based; conditions: in vivo, 0.5 h; procedure, shortened: as §2
Mus musculus [30] = experiment: Neurotoxicity in mouse assessed as motor impairment by measuring loss of coordination at 33 mg/kg, ip measured for 60 secs by chimney test relative to control; format: toxicity, organism-based; conditions: in vivo, 1 min; procedure, shortened: as §1
Mus musculus [31] = experiment: Anticonvulsant activity in mouse assessed as current strength required to induce tonic hind-limb extension in 50% of the animals at 20 mg/kg, ip by maximal electroshock seizure threshold test (reference value: 6.05 to 8.13 mA); format: functional
Mus musculus [32] = experiment: Neurotoxicity in mouse assessed as motor impairment by measuring time of escaping from chimney at 33 mg/kg, ip measured for 60 secs (reference value: 8.87 +/- 1.79 secs); format: toxicity, organism-based; conditions: in vivo, 1 min; procedure, shortened: as §1
Mus musculus [33] = experiment: Analgesic activity in mouse assessed as decrease in time of paw licking during phase 1 at 33 mg/kg, ip measured for 5 mins by formalin test relative to control; format: functional; parameters: scale not given: the % may be the effect or the level left; procedure, shortened: as §4
Mus musculus [34] = experiment: Anticonvulsant activity in mouse assessed as protection against subcutaneous pentylenetetrazole-induced seizures by measuring latency time of tonic seizures at 80 mg/kg, ip measured for 30 mins post pentylenetetrazole challenge at 0.5 hrs after compound dosing (reference value: 562.8 to 614.9 secs); format: functional

In the case of Cc1cccc(OCCOCCN2CCCC(O)C2)c1C.Cl (stereo not given), the Activity (Mus musculus [1]) is reported as 0%, the Activity (Mus musculus [2]) is reported as “Non-Toxic” and the Activity (Mus musculus [3]) is reported as 14.98%. The Activity (Mus musculus [4]) was “Active”, the TD50 at 1 min [5] was 122 mg/kg and the selectivity ratio [6] was 1.77. For the same compound, the ED50 (Mus musculus [7]) was 68.7 mg/kg, the Activity (Mus musculus [8]) was 13.18 mA and the Activity (HepG2 [9]) was “Non-Toxic”. The Activity (Mus musculus [10]) was 75.03%, the Activity (Mus musculus [11]) was “Non-Toxic” and the Activity (SH-SY5Y [12]) was “Toxic”. For the same compound, the Activity (Mus musculus [13]) was “inactive”, the Activity (HepG2 [14]) was “Non-Toxic” and the Activity (Mus musculus [15]) was 13.74%. The Activity (SH-SY5Y [16]) was “Non-Toxic”, the Activity (SH-SY5Y [17]) was “Non-Toxic” and the Activity (SH-SY5Y [18]) was “Non-Toxic”. The Time (Mus musculus [19]) was 564.8 s, the Activity [20] was “Non-Toxic” and the Activity (Mus musculus [21]) was 64.59%. For the same compound, the Activity (SH-SY5Y [22]) was “Toxic”, the Time (Mus musculus [23]) was 4.75 s and the Activity (Mus musculus [24]) was “Non-Toxic”.

For COc1cccc2c1C(=O)c1c(O)c3c(c(O)c1C2=O)C[C@@](O)(C(=O)CO)C[C@@H]3O[C@H]1C[C@H](N)[C@H](O)[C@H](C)O1 [DOXORUBICIN], the Activity (HepG2 [25]) was “Toxic”.

In the case of Cc1cccc(OCCOCCN[C@H]2CCCC[C@@H]2O)c1C (racemic), the Activity (Mus musculus [26]) is reported as 70.13%, the Activity (Mus musculus [27]) is reported as 2.05% and the Activity (Mus musculus [28]) is reported as “inactive”. For the same compound, the Activity (Mus musculus [2]) was “Non-Toxic”, the Activity (Mus musculus [4]) was “Active” and the Activity (Mus musculus [29]) was 3.42%. It also gave a TD50 at 1 min [5] of 47.4 mg/kg, a selectivity ratio [6] of 1.44 and an ED50 (Mus musculus [7]) of 32.9 mg/kg. For the same compound, the Activity (Mus musculus [30]) was 0%, the Activity (Mus musculus [31]) was 7.01 mA and the Time (Mus musculus [32]) was 4.13 s. The Activity (Mus musculus [33]) was 25.47%, the Time (Mus musculus [34]) was 596 s and the Activity (Mus musculus [24]) was “Non-Toxic”.
